Values after ≈ are worked out from the molar mass of the structure shown. Active and inactive are the calls of the source. No cut-off for these calls is given here.
Experiments:
[1] = Antifungal activity against Scedosporium aurantiacum IHEM 15458 infected in immunosuppressed OF1 mouse assessed as prolonged survival of mouse at 20 mg/kg, po BID administered 24 hrs postinfection for 10 days measured after 20 days; type: functional, organism-based; design: dose 20 mg/kg
Method in brief: (§1)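 Male OF1 mice, groups of 10, immunosuppressed 1 day before infection with cyclophosphamide 200 mg/kg i.p. plus 5-fluorouracil 150 mg/kg i.v. Infected i.v. via tail vein with 1 × 10^4 CFU in 0.2 ml saline. Oral treatment began 24 h post-challenge for 10 days. Mice checked daily for 20 days. Survival by Kaplan-Meier, compared by log rank test.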

[2] = test system: Scedosporium boydii; assay: Antifungal activity against Scedosporium boydii FMR 6694 infected in immunosuppressed OF1 mouse assessed as reduction in brain fungal burden at 40 mg/kg, po BID administered 24 hrs postinfection for 10 days measured after 20 days; type: functional, organism-based; design: dose 40 mg/kg
[3] = test system: Scedosporium boydii; assay: Antifungal activity against Scedosporium boydii FMR 8627 infected in immunosuppressed OF1 mouse assessed as reduction in brain fungal burden at 20 mg/kg, po BID administered 24 hrs postinfection for 10 days measured after 20 days; type: functional, organism-based; design: dose 20 mg/kg
[4] = test system: Scedosporium aurantiacum; assay: Antifungal activity against Scedosporium aurantiacum CBS 116910 infected in immunosuppressed OF1 mouse assessed as reduction in brain fungal burden at 40 mg/kg, po BID administered 24 hrs postinfection for 10 days measured after 20 days; type: functional, organism-based; design: dose 40 mg/kg
[5] = test system: Scedosporium boydii; assay: Antifungal activity against Scedosporium boydii FMR 8627 infected in immunosuppressed OF1 mouse assessed as prolonged survival of mouse at 10 mg/kg, po BID administered 24 hrs postinfection for 10 days measured after 20 days; type: functional, organism-based; design: dose 10 mg/kg
Method in brief: (§2)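 Male OF1 mice were immunosuppressed 1 day before infection with cyclophosphamide 200 mg/kg i.p. plus 5-fluorouracil 150 mg/kg i.v. They were infected i.v. via a lateral tail vein with 1 × 10^4 CFU/mouse in 0.2 ml saline. Oral dosing was 10 or 20 mg/kg twice daily, or 20 or 40 mg/kg once daily (those mice and controls drank grapefruit juice from day −3). Dosing ran 24 h post-challenge for 10 days; 10 mice/group; observed daily to day 20; Kaplan-Meier with log rank test.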

[6] = Antifungal activity against Scedosporium aurantiacum IHEM 15458 infected in immunosuppressed OF1 mouse assessed as prolonged survival of mouse at 10 mg/kg, po BID administered 24 hrs postinfection for 10 days measured after 20 days; type: functional, organism-based; design: dose 10 mg/kg; method in brief: as §1
[7] = Antifungal activity against Scedosporium aurantiacum IHEM 15458 by broth dilution method; type: functional
[8] = test system: Scedosporium aurantiacum; assay: Antifungal activity against Scedosporium aurantiacum IHEM 15458 infected in immunosuppressed OF1 mouse assessed as reduction in brain fungal burden at 40 mg/kg, po BID administered 24 hrs postinfection for 10 days measured after 20 days; type: functional, organism-based; design: dose 40 mg/kg
[9] = test system: Scedosporium boydii; assay: Antifungal activity against Scedosporium boydii FMR 6694 infected in immunosuppressed OF1 mouse assessed as reduction in kidney fungal burden at 10 mg/kg, po BID administered 24 hrs postinfection for 10 days measured after 20 days; type: functional, organism-based; design: dose 10 mg/kg
[10] = test system: Scedosporium aurantiacum; assay: Antifungal activity against Scedosporium aurantiacum CBS 116910 infected in immunosuppressed OF1 mouse assessed as reduction in kidney fungal burden at 20 mg/kg, po BID administered 24 hrs postinfection for 10 days measured after 20 days; type: functional, organism-based; design: dose 20 mg/kg
[11] = test system: Scedosporium apiospermum; assay: Antifungal activity against Scedosporium apiospermum IHEM 14464 infected in immunosuppressed OF1 mouse assessed as reduction in kidney fungal burden at 10 mg/kg, po BID administered 24 hrs postinfection for 10 days measured after 20 days; type: functional, organism-based; design: dose 10 mg/kg
[12] = test system: Scedosporium apiospermum; assay: Antifungal activity against Scedosporium apiospermum CBS 117407 infected in immunosuppressed OF1 mouse assessed as reduction in kidney fungal burden at 20 mg/kg, po BID administered 24 hrs postinfection for 10 days measured after 20 days; type: functional, organism-based; design: dose 20 mg/kg
[13] = test system: Scedosporium boydii; assay: Antifungal activity against Scedosporium boydii FMR 8627 infected in immunosuppressed OF1 mouse assessed as reduction in brain fungal burden at 40 mg/kg, po BID administered 24 hrs postinfection for 10 days measured after 20 days; type: functional, organism-based; design: dose 40 mg/kg
[14] = test system: Scedosporium apiospermum; assay: Antifungal activity against Scedosporium apiospermum IHEM 14464 infected in immunosuppressed OF1 mouse assessed as prolonged survival of mouse at 10 mg/kg, po BID administered 24 hrs postinfection for 10 days measured after 20 days; type: functional, organism-based; design: dose 10 mg/kg; method in brief: as §1
[15] = test system: Scedosporium apiospermum; assay: Antifungal activity against Scedosporium apiospermum IHEM 14464 infected in immunosuppressed OF1 mouse assessed as reduction in kidney fungal burden at 20 mg/kg, po BID administered 24 hrs postinfection for 10 days measured after 20 days; type: functional, organism-based; design: dose 20 mg/kg
[16] = test system: Scedosporium apiospermum; assay: Antifungal activity against Scedosporium apiospermum CBS 117407 by broth dilution method; type: functional
[17] = test system: Scedosporium boydii; assay: Antifungal activity against Scedosporium boydii FMR 8627 infected in immunosuppressed OF1 mouse assessed as prolonged survival of mouse at 20 mg/kg, po BID administered 24 hrs postinfection for 10 days measured after 20 days; type: functional, organism-based; design: dose 20 mg/kg; method in brief: as §2
[18] = Antifungal activity against Scedosporium aurantiacum CBS 116910 infected in immunosuppressed OF1 mouse assessed as prolonged survival of mouse at 20 mg/kg, po BID administered 24 hrs postinfection for 10 days measured after 20 days; type: functional, organism-based; design: dose 20 mg/kg; method in brief: as §1
[19] = test system: Scedosporium apiospermum; assay: Antifungal activity against Scedosporium apiospermum IHEM 14464 infected in immunosuppressed OF1 mouse assessed as prolonged survival of mouse at 20 mg/kg, po BID administered 24 hrs postinfection for 10 days measured after 20 days; type: functional, organism-based; design: dose 20 mg/kg; method in brief: as §1
[20] = test system: Scedosporium aurantiacum; assay: Antifungal activity against Scedosporium aurantiacum IHEM 15458 infected in immunosuppressed OF1 mouse assessed as reduction in brain fungal burden at 20 mg/kg, po BID administered 24 hrs postinfection for 10 days measured after 20 days; type: functional, organism-based; design: dose 20 mg/kg
[21] = test system: Scedosporium apiospermum; assay: Antifungal activity against Scedosporium apiospermum IHEM 14464 by broth dilution method; type: functional
[22] = test system: Scedosporium apiospermum; assay: Antifungal activity against Scedosporium apiospermum CBS 117407 infected in immunosuppressed OF1 mouse assessed as prolonged survival of mouse at 10 mg/kg, po BID administered 24 hrs postinfection for 10 days measured after 20 days; type: functional, organism-based; design: dose 10 mg/kg; method in brief: as §1
[23] = test system: Scedosporium apiospermum; assay: Antifungal activity against Scedosporium apiospermum IHEM 14464 infected in immunosuppressed OF1 mouse assessed as reduction in brain fungal burden at 40 mg/kg, po BID administered 24 hrs postinfection for 10 days measured after 20 days; type: functional, organism-based; design: dose 40 mg/kg
[24] = test system: Scedosporium apiospermum; assay: Antifungal activity against Scedosporium apiospermum IHEM 14464 infected in immunosuppressed OF1 mouse assessed as reduction in brain fungal burden at 20 mg/kg, po BID administered 24 hrs postinfection for 10 days measured after 20 days; type: functional, organism-based; design: dose 20 mg/kg
[25] = test system: Scedosporium aurantiacum; assay: Antifungal activity against Scedosporium aurantiacum CBS 116910 infected in immunosuppressed OF1 mouse assessed as reduction in brain fungal burden at 20 mg/kg, po BID administered 24 hrs postinfection for 10 days measured after 20 days; type: functional, organism-based; design: dose 20 mg/kg
[26] = Antifungal activity against Scedosporium aurantiacum CBS 116910 by broth dilution method; type: functional
[27] = test system: Scedosporium boydii; assay: Antifungal activity against Scedosporium boydii FMR 6694 by broth dilution method; type: functional
[28] = test system: Scedosporium apiospermum; assay: Antifungal activity against Scedosporium apiospermum CBS 117407 infected in immunosuppressed OF1 mouse assessed as prolonged survival of mouse at 20 mg/kg, po BID administered 24 hrs postinfection for 10 days measured after 20 days; type: functional, organism-based; design: dose 20 mg/kg; method in brief: as §1

CC[C@@H]([C@H](C)O)n1ncn(-c2ccc(N3CCN(c4ccc(OC[C@@H]5CO[C@@](Cn6cncn6)(c6ccc(F)cc6F)C5)cc4)CC3)cc2)c1=O [POSACONAZOLE]
Activity [1]: Active | Activity [2]: inactive | Activity [3]: Active | Activity [4]: Active | Activity [5]: Active | Activity [6]: Active | MIC [7]: 2 µg/mL (≈ 2.85 µM) | Activity [8]: Active | Activity [9]: inactive | Activity [10]: Active | Activity [11]: Active | Activity [12]: Active | Activity [13]: Active | Activity [14]: Active | Activity [15]: Active | MIC [16]: 1 µg/mL (≈ 1.43 µM) | Activity [17]: Active | Activity [18]: Active | Activity [19]: Active | Activity [20]: Active | MIC [21]: 0.5 µg/mL (≈ 0.713 µM) | Activity [22]: Active | Activity [23]: Active | Activity [24]: Active | Activity [25]: Active | MIC [26]: 32 µg/mL (≈ 45.7 µM) | MIC [27]: 1 µg/mL (≈ 1.43 µM) | Activity [28]: Active

From ChEMBL document CHEMBL1649314, “Experimental murine scedosporiosis: histopathology and azole treatment” (2010)
